SENP8 block-1: blocks the human protease SENP8. Q96LD8. purified SENP8, Z-RLRGG-aminoluciferin cleavage, luminescence. inhibition, % at 10 µM. hit rate 1.2% among 330,000. AID 2540; in the data active means inhibition above about 50%
Target sequence (Q96LD8 whole entry, looked up): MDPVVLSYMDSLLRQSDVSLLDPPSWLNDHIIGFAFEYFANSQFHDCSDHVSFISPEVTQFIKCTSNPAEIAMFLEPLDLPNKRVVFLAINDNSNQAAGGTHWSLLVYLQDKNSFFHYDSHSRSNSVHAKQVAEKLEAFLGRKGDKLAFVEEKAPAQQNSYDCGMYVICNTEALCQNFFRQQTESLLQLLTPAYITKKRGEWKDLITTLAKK
SENP8 block-2: blocks human SENP8 cleavage of Nedd8 substrate. recombinant SENP8, Nedd8 substrate fluorescence. hit rate 0.64% among 360,000. inhibition, % at 20 µM; in the data active means inhibition mostly above about 40%, no sharp cut-off; inactive means mostly below about 27%
SENP6 block: SENP6 protease inhibition | AID 2599 | hit rate 1.8% among 330,000 | Q9GZR1 | inhibition, % at 10 µM | Recombinant SENP6 catalytic domain, aminoluciferin luminescence;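 active means inhibition above about 50% at the single tested dose, limit read from the data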
SENP1 FRET inh: blocks the human SENP1 SUMO protease catalytic domain | hit rate 0.21% among 360,000 | recombinant SENP1 catalytic domain, CyPet-SUMO1-YPet FRET cleavage | inhibition, % at 10 µM | AID 624204 | Q9P0U3;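 active means inhibition at least 30% at 10 µM, raw YFP signal under a set limit, fluorescence ratio 0.5 to 1.5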
Target sequence (Q9P0U3 419-644 limits assumed): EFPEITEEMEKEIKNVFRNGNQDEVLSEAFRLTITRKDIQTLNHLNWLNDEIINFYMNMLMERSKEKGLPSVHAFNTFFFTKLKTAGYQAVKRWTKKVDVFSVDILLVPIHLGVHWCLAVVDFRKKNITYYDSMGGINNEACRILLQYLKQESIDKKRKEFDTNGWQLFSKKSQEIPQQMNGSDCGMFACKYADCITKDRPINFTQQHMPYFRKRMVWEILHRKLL
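system = hSENP1 catalytic domain, recombinant | reagent = SFCypet-SUMO1-SFYpet substrate at 25 nM | doses = one dose per compound, 10 µM, 0.5% DMSO | incubation = enzyme reaction for 50 min at room temperature, dark | measured by = FRET, CFP and YFP emission | controls = no-enzyme low, enzyme-DMSO high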
SENP7 inh: inhibitors of human SENP7 protease. Q9BQF6. hit rate 1.5% among 330,000. recombinant SENP7, Z-RLRGG-aminoluciferin luminescence, 40 min. inhibition, % at 5 µM;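 active means inhibition above about 50% at the single test dose, limit read from the data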
SENP1 conf: confirmation of human SENP1 SUMO protease inhibitors. shares compounds with SENP1 FRET inh. recombinant SENP1, CyPet-SUMO1-YPet FRET cleavage. inhibition, % at 10 µM. hit rate 34% among 520. AID 651678; in the data active means inhibition mostly above about 35%, no sharp cut-off; inactive means mostly below about 32%
SENP1 kinetic: confirmation of human SENP1 SUMO protease inhibitors, kinetic; inhibition, % at 10 µM; hit rate 26% among 520; AID 651690; recombinant SENP1, CyPet-SUMO1-YPet FRET kinetic cleavage; shares compounds with SENP1 FRET inh; in the data active means inhibition mostly above about 32%, no sharp cut-off; inactive means mostly below about 29%
A number is an active result; – = inactive; · = not tested or not shown. In the library only some 2.5% were active in any assay of this set; here they are far more common.

SMILES	SENP8 block-1	SENP8 block-2	SENP6 block	SENP1 FRET inh	SENP7 inh	SENP1 conf	SENP1 kinetic
CC(=O)Nc1cccc(NS(=O)(=O)c2cc3c4c(c2)CCN4C(=O)CC3)c1	–	–	–	–	–	·	·
Cc1ccc2cc(/C=C(\C#N)C(N)=O)c(N3CCCCC3)nc2c1	–	–	–	75	–	50	39
CCOC(=O)c1sc(N=NC2=C(O)CC(C)(C)CC2=O)c(C(=O)OCC)c1C	–	–	–	56.4	–	–	–
CCn1ccc(C(=O)Nc2ccc(N(C)C(C)=O)cc2)n1	–	–	–	–	–	·	·
Cc1ccc2c(c1)C(=O)CCN2	–	–	–	–	–	·	·
C=CCOc1c(Br)cc(/C=C2/NC(=S)N(C(C)=O)C2=O)cc1OC	–	–	–	54.6	–	39.6	56.5
O=C1C[C@H](NC(=O)OCc2ccccc2)CO1	–	–	–	–	–	·	·
COc1cccc(C(C)=C2SC(=S)NC2=O)c1	·	–	·	–	·	·	·
Cc1c(NS(=O)(=O)c2cccs2)cccc1-c1nc2cccnc2s1	–	–	–	–	–	·	·
Cc1ccc(C(=O)C[n+]2cccc3ccccc32)cc1	–	–	–	30.2	–	–	–
O=C(O)c1ccccc1-c1ccccc1C(=O)Nc1ccc2c(c1)CCC2	–	–	–	–	–	·	·
O=C(NC(O)C(=O)c1ccc(F)cc1)c1ccc(F)cc1 (centres undefined)	–	–	–	–	–	·	·
CC1CC(C)CN(CCCNS(=O)(=O)c2ccc3c(c2)oc(=O)n3C)C1 (centres undefined)	–	–	–	33	–	–	–
COc1ccc(C2CC(=O)N3CN(Cc4ccco4)CSC3=C2C#N)cc1 (centres undefined)	–	–	–	–	–	·	·
CCOC(=O)C1=CN(Cc2cccc(F)c2)S(=O)(=O)N(CC)C1c1ccc(C(F)(F)F)cc1 (centres undefined)	·	–	·	–	–	·	·
Cc1ccc(-c2nc(N/N=C/c3cccc([N+](=O)[O-])c3)c3ccccc3n2)cc1	–	–	–	31.2	–	–	–
Cc1sc(-c2ccccn2)nc1OC(=O)c1cccc(Cl)c1Cl	–	–	–	35.6	–	–	50.0
COC(=O)c1ccc(-c2nc(O)c(C)s2)cc1	–	–	–	41.0	–	86.7	56.2
Cc1ccc(/C=C/C(=O)Nc2ccc(S(=O)(=O)Nc3onc(C)c3C)cc2)cc1	–	–	–	–	–	·	·
O=C(N1CCOCC1)N1CCC(n2nnc3cc(F)ccc32)CC1	–	–	–	30	–	–	–
Nc1ccc2c(c1)C(=NO)c1cc([N+](=O)[O-])ccc1-2	·	–	·	82.6	·	86.4	46.5
O=C(Cc1cccs1)Nc1cccc([N+](=O)[O-])c1	–	–	–	–	–	·	·
O=C(Nc1cc2c(cc1Cl)-c1ccc([N+](=O)[O-])cc1C2=NO)C(F)(F)F	·	–	·	84.8	·	57.0	36.3
Cc1ccc(NS(=O)(=O)c2cccs2)c(C)c1	–	–	–	–	–	·	·
Nc1ccccc1C=C1Cc2ccccc2C1=O	·	–	·	56	·	–	–
SMILES	SENP8 block-1	SENP8 block-2	SENP6 block	SENP1 FRET inh	SENP7 inh	SENP1 conf	SENP1 kinetic
COc1cc(/C=N/NC(=O)c2ccncc2)c([N+](=O)[O-])cc1OC	–	–	–	–	–	·	·
Cc1ccc(CNc2ccc3c(c2)nc(C)n3C)cc1	–	–	–	–	–	·	·
CCOC(=O)c1c(NC(=O)c2cc(-c3ccc(O)cc3)on2)sc(C(C)=O)c1C	–	–	–	31.3	–	–	–
Cc1nc(/C(N)=N/OC(=O)c2cccc(Cl)c2)c(C(F)(F)F)o1	–	–	–	–	–	·	·
CC12CCC(C(=O)CC1=O)C2(C)C (centres undefined)	·	–	·	–	·	·	·
COC(=O)c1c(NC(=O)c2ccccc2C(=O)O)sc2c1CCCC2	·	–	·	–	·	·	·
CC(C)(C)C(=O)COC(=O)c1cccc(NC(=O)c2ccco2)c1	–	–	–	–	–	·	·
